In PMC5615155 (Toxicology Reports, 2017):

Key:
[1] = cited from earlier work
[2] = definitive developmental toxicity study; type: in vivo, Crl:CD(SD) rats
How it was run: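 For the definitive developmental toxicity study, bred female Sprague-Dawley rats, 25/group, were given the sulfate salt of the test compound by oral gavage at 250, 500 or 1000 mg/kg bw/day, with a control group. Per litter, corpora lutea, implantation sites, pre- and post-implantation loss, live and dead fetuses, resorptions (early/late), fetal sex and fetal body weight were recorded.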

Cc1cc(C(=O)NC(C)(C)COc2cccc3c2C(N)=NS(=O)(=O)N3)cc(C)n1 [S2218, N-(1-((4-amino-2,2-dioxido-1H-benzo[c][1,2,6]thiadiazin-5-yl)oxy)-2-methylpropan-2-yl)-2,6-dimethylisonicotinamide]
water solubility at low pH vs S6973 and S617 [1]: improved water solubility at low pH

Cc1cc(C(=O)NC(C)(C)COc2cccc3c2C(N)=NS(=O)(=O)N3)cc(C)n1.O=S(=O)(O)O [S8069]
Corpora Lutea ([2]; 250 mg/kg bw/d, Mean): 15.1 | Dead Fetuses ([2]; 250 mg/kg bw/d, Mean): 0.0 | Fetal Wt. ([2]; 250 mg/kg bw/d, Mean): 5.9 g | Fetuses, Sex F ([2]; 250 mg/kg bw/d, Mean): 7.2 | Fetuses, Sex M ([2]; 250 mg/kg bw/d, Mean): 6.6 | Implant. Sites ([2]; 250 mg/kg bw/d, Mean): 14.8 | Post-Implant. Loss ([2]; 250 mg/kg bw/d, Mean): 1.0 | Pre-Implant. Loss ([2]; 250 mg/kg bw/d, Mean): 0.4 | Resorptions, Early ([2]; 250 mg/kg bw/d, Mean): 1.0 | Resorptions, Late ([2]; 250 mg/kg bw/d, Mean): 0.0 | Viable Fetuses ([2]; 250 mg/kg bw/d, Mean): 13.8 | Corpora Lutea ([2]; 250 mg/kg bw/d, Total): 363 | Dead Fetuses ([2]; 250 mg/kg bw/d, Total): 0 | Fetuses, Sex F ([2]; 250 mg/kg bw/d, Total): 173 | Fetuses, Sex M ([2]; 250 mg/kg bw/d, Total): 158 | Implant. Sites ([2]; 250 mg/kg bw/d, Total): 354 | Post-Implant. Loss ([2]; 250 mg/kg bw/d, Total): 23 | Pre-Implant. Loss ([2]; 250 mg/kg bw/d, Total): 9 | Resorptions, Early ([2]; 250 mg/kg bw/d, Total): 23 | Resorptions, Late ([2]; 250 mg/kg bw/d, Total): 0 | Viable Fetuses ([2]; 250 mg/kg bw/d, Total): 331 | Corpora Lutea ([2]; 500 mg/kg bw/d, Mean): 16.1 | Dead Fetuses ([2]; 500 mg/kg bw/d, Mean): 0.0 | Fetal Wt. ([2]; 500 mg/kg bw/d, Mean): 5.6 g | Fetuses, Sex F ([2]; 500 mg/kg bw/d, Mean): 8.2 | Fetuses, Sex M ([2]; 500 mg/kg bw/d, Mean): 6.6 | Implant. Sites ([2]; 500 mg/kg bw/d, Mean): 15.4 | Post-Implant. Loss ([2]; 500 mg/kg bw/d, Mean): 0.7 | Pre-Implant. Loss ([2]; 500 mg/kg bw/d, Mean): 0.7 | Resorptions, Early ([2]; 500 mg/kg bw/d, Mean): 0.7 | Resorptions, Late ([2]; 500 mg/kg bw/d, Mean): 0.0 | Viable Fetuses ([2]; 500 mg/kg bw/d, Mean): 14.7 | Corpora Lutea ([2]; 500 mg/kg bw/d, Total): 370 | Dead Fetuses ([2]; 500 mg/kg bw/d, Total): 0 | Fetuses, Sex F ([2]; 500 mg/kg bw/d, Total): 188 | Fetuses, Sex M ([2]; 500 mg/kg bw/d, Total): 151 | Implant. Sites ([2]; 500 mg/kg bw/d, Total): 355 | Post-Implant. Loss ([2]; 500 mg/kg bw/d, Total): 16 | Pre-Implant. Loss ([2]; 500 mg/kg bw/d, Total): 15 | Resorptions, Early ([2]; 500 mg/kg bw/d, Total): 16 | Resorptions, Late ([2]; 500 mg/kg bw/d, Total): 0 | Viable Fetuses ([2]; 500 mg/kg bw/d, Total): 339 | malformations, fetuses (litters) ([2]; 500 mg/kg bw/day): 4(4) | skeletal malformations, fetuses (litters) ([2]; 500 mg/kg bw/day): 3(3) | visceral malformations, fetuses (litters) ([2]; 500 mg/kg bw/day): 3(3) | Corpora Lutea ([2]; 1000 mg/kg bw/d, Mean): 15.1 | Dead Fetuses ([2]; 1000 mg/kg bw/d, Mean): 0.0 | Fetal Wt. ([2]; 1000 mg/kg bw/d, Mean): 5.6 g | Fetuses, Sex F ([2]; 1000 mg/kg bw/d, Mean): 7.0 | Fetuses, Sex M ([2]; 1000 mg/kg bw/d, Mean): 7.3 | Implant. Sites ([2]; 1000 mg/kg bw/d, Mean): 14.6 | Post-Implant. Loss ([2]; 1000 mg/kg bw/d, Mean): 0.3 | Pre-Implant. Loss ([2]; 1000 mg/kg bw/d, Mean): 0.6 | Resorptions, Early ([2]; 1000 mg/kg bw/d, Mean): 0.3 | Resorptions, Late ([2]; 1000 mg/kg bw/d, Mean): 0.0 | Viable Fetuses ([2]; 1000 mg/kg bw/d, Mean): 14.3 | Corpora Lutea ([2]; 1000 mg/kg bw/d, Total): 348 | Dead Fetuses ([2]; 1000 mg/kg bw/d, Total): 0 | Fetuses, Sex F ([2]; 1000 mg/kg bw/d, Total): 160 | Fetuses, Sex M ([2]; 1000 mg/kg bw/d, Total): 168 | Implant. Sites ([2]; 1000 mg/kg bw/d, Total): 335 | Post-Implant. Loss ([2]; 1000 mg/kg bw/d, Total): 7 | Pre-Implant. Loss ([2]; 1000 mg/kg bw/d, Total): 13 | Resorptions, Early ([2]; 1000 mg/kg bw/d, Total): 7 | Resorptions, Late ([2]; 1000 mg/kg bw/d, Total): 0 | Viable Fetuses ([2]; 1000 mg/kg bw/d, Total): 328 | malformations, fetuses (litters) ([2]; 1000 mg/kg bw/day): 1(1) | visceral malformations, fetuses (litters) ([2]; 1000 mg/kg bw/day): 1(1) | females with rales 1 h following dose ([2]; 1000 mg/kg bw/day, GD 8–17): 6 | females with salivation at time of dose ([2]; 1000 mg/kg bw/day, GD 12–16): 4 | mean maternal body weight loss ([2]; 1000 mg/kg bw/day, Gestation Day 8–9): 2 g | external malformations ([2]; test article-treated groups): no external malformations observed
